The results in this text go back to ChEMBL document CHEMBL1154089, “Novel N-(3-carboxyl-9-benzyl-beta-carboline-1-yl)ethylamino acids: synthesis, anti-tumor evaluation, intercalating determination, 3D QSAR analysis and docking investigation” (Eur J Med Chem, 2009).

For one data set, the system named is HL-60. Briefly: Cytotoxicity against human HL60 cells after 48 hrs by MTT assay. It counts as functional, cell-based. As to conditions: HL-60, 48 h. The method in brief:
(§1)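 Cells grown in DMEM or RPMI-1640 with 10% FBS plus penicillin/streptomycin. Seeded at 5 × 10^4 cells/ml and given 4 h at 37 °C in 5% CO2 before the medium was replaced with compound (0.1–400 µM, DMSO vehicle; vehicle control 1% DMSO). After 48 h, MTT added (final 0.5 mg/ml) for 4 h. Formazan dissolved in DMSO and read at 570 nm. IC50 is the concentration giving 50% growth inhibition.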

Data set [1] in a line: Cytotoxicity against human MES-SA cells after 48 hrs by MTT assay. It counts as functional, cell-based. A digest of the protocol: as §1
For data set [2], the system named is CCRF S-180. Briefly: Antitumor activity against mouse S180 cells xenografted in ICR mouse assessed as inhibition of tumor growth at 89 umol/kg, ip administered 24 hrs after tumor implantation once daily for 7 consecutive days measured after 24 hrs last post dose. Particulars: CCRF S-180, ip. It counts as functional. The method in brief: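 S180 solid tumors in male ICR mice (10–12 weeks), 1 × 10^7 cells s.c. at the right armpit. Mice randomized at 24 h, n = 12 per group, and dosed i.p. daily in 0.2 ml 0.9% saline for 7 days. Tumors weighed 24 h after the final dose. Inhibition (%) = [(A − B)/A] × 100, where A is the mean tumor weight of saline controls and B is the mean of the treated group.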

The next data set deals with HepG2. The data set is described as follows: Cytotoxicity against human HepG2 cells after 48 hrs by MTT assay. Particulars: HepG2, 48 h. It counts as functional, cell-based. A digest of the protocol:
as §1

The subject of data set [3] is Mus musculus. The data set is described as follows: Toxicity in ICR mouse assessed as liver necropsy at > 500 mg/kg, ip after 7 days. It counts as organism-based. On the set-up: dose 500 mg/kg, route intraperitoneal. Particulars: in vivo, 168 h. A digest of the protocol: (§2)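 Mice fasted overnight with free access to water, then given a single i.p. injection of 150, 300 or 500 mg/kg in 0.2 ml of 0.9% saline. Groups of 12 (six male, six female). Animals were watched continuously for up to 7 days for abnormal behaviour (tremor, twitch, jumping, tetanus, supination) or death. They were sacrificed on day 7, and heart, liver and kidneys were checked macroscopically. LD50 was estimated graphically.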

A further data set concerns HeLa. Briefly: Cytotoxicity against human HeLa cells after 48 hrs by MTT assay. It counts as functional, cell-based. A digest of the protocol: as §1
Data set [4] deals with Mus musculus. Briefly: Toxicity in ICR mouse assessed as death at > 500 mg/kg, ip after 7 days. It counts as organism-based. On the set-up: dose 500 mg/kg, route intraperitoneal. As to conditions: in vivo, 168 h. The method in brief: as §2
In data set [5] the test system is Mus musculus. The data set is described as follows: Toxicity in ICR mouse assessed as twitch at > 500 mg/kg, ip after 7 days. On the set-up: dose 500 mg/kg, route intraperitoneal. It counts as organism-based. Particulars: in vivo, 168 h. The method in brief: as §2
Data set [6] is described as follows: Cytotoxicity against human H1299 cells after 48 hrs by MTT assay. It counts as functional, cell-based. Particulars: NCI-H1299, 48 h. The method in brief:
as §1

The test system of data set [7] is Mus musculus. Briefly: Toxicity in ICR mouse assessed as tetanus at > 500 mg/kg, ip after 7 days. It counts as organism-based. On the set-up: dose 500 mg/kg, route intraperitoneal. Particulars: in vivo, 168 h. The method in brief:
as §2

Data set [8] deals with Mus musculus. The data set is described as follows: Toxicity in ICR mouse assessed as supination at > 500 mg/kg, ip after 7 days. It counts as organism-based. On the set-up: dose 500 mg/kg, route intraperitoneal. Particulars: in vivo, 168 h. The method in brief: as §2
Data set [9] deals with Mus musculus. Briefly: Toxicity in ICR mouse assessed as kidneys necropsy at > 500 mg/kg, ip after 7 days. It counts as organism-based, Kidney. On the set-up: dose 500 mg/kg, route intraperitoneal. Particulars: in vivo, 168 h. The method in brief:
as §2

The subject of data set [10] is Mus musculus. The data set is described as follows: Toxicity in mouse S180 cells xenografted in ICR mouse assessed as increase in body weight at 89 umol/kg, ip administered 24 hrs after tumor implantation once daily for 7 consecutive days measured after 24 hrs last post dose. It counts as organism-based, CCRF S-180. As to conditions: in vivo. The method in brief: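 S180-bearing male ICR mice, n = 12 per group, given 89 µmol/kg i.p. daily in 0.2 ml 0.9% saline for 7 days, starting 24 h after s.c. implantation. Animals weighed daily. Result expressed as body-weight increase from the start of treatment, in g, mean ± SD.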

Data set [11] has as its system Mus musculus. Briefly: Toxicity in ICR mouse assessed as heart necropsy at > 500 mg/kg, ip after 7 days. It counts as organism-based. On the set-up: dose 500 mg/kg, route intraperitoneal. As to conditions: in vivo, 168 h. The method in brief: as §2
Data set [12] has as its system CCRF S-180. Briefly: Antitumor activity against mouse S180 cells xenografted in ICR mouse assessed as decrease in tumor weight at 89 umol/kg, ip administered 24 hrs after tumor implantation once daily for 7 consecutive days measured after 24 hrs last post dose. It counts as functional. A digest of the protocol:
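Male ICR mice, 10–12 weeks old. Solid tumors from 1 × 10^7 viable S180 ascites cells in 0.2 ml 0.9% saline, injected s.c. at the right armpit. Random allocation at 24 h, 12 per group. Dosed i.p. daily in 0.2 ml 0.9% saline for 7 days. Saline-only negative control; cytarabine 89 µmol/kg positive control. Tumors excised and weighed 24 h after the last dose. ANOVA used for statistics.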

The test system of data set [13] is Mus musculus. The data set is described as follows: Toxicity in ICR mouse assessed as jumping at > 500 mg/kg, ip after 7 days. It counts as organism-based. On the set-up: dose 500 mg/kg, route intraperitoneal. Particulars: in vivo, 168 h. A digest of the protocol: as §2
Data set [14] relates to Mus musculus. The data set is described as follows: Toxicity in ICR mouse assessed as tremor at > 500 mg/kg, ip after 7 days. On the set-up: dose 500 mg/kg, route intraperitoneal. It counts as organism-based. As to conditions: in vivo, 168 h. The method in brief: as §2
For data set [15], the system named is Mus musculus. The data set is described as follows: Toxicity in mouse S180 cells xenografted in ICR mouse assessed as spleen index at 89 umol/kg, ip administered 24 hrs after tumor implantation once daily for 7 consecutive days measured after 24 hrs last post dose. It counts as organism-based, CCRF S-180. As to conditions: in vivo. The method in brief: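 S180-bearing male ICR mice (n = 12) received 89 µmol/kg i.p. daily in 0.2 ml saline for 7 days. Killed under ether 24 h after the last dose; spleens excised and weighed. Spleen index given as mean ± SD, […] body weight.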

With `O=C(O)C[C@H](NCCc1nc(C(=O)O)cc2c3ccccc3n(Cc3ccccc3)c12)C(=O)O`, the half-inhibitory concentration (IC50) came to 43.2 µM in the data set with HL-60; 13 µM in data set [1]; 114 µM with HepG2; 99.3 µM in the data set on HeLa; 69 µM in [6]. Also, in the data set with CCRF S-180 [2], the inhibition in vivo at 89 µmol/kg is 34.7%. In addition, the Activity result in the data set on Mus musculus [3], in the data set with Mus musculus [4], in the data set with Mus musculus [5], in the data set with Mus musculus [7], in the data set on Mus musculus [8] and in the data set with Mus musculus [9] was “Non-toxic” in each case. Moreover, the Activity in the data set with Mus musculus [10] was 10.11 g; with Mus musculus [11] it was “Non-toxic”; with CCRF S-180 [12], 1.08 g; in the data set on Mus musculus [13], “Non-toxic”; with Mus musculus [14] it was “Non-toxic”; with Mus musculus [15], 13 mg/g.
`Nc1ccn([C@@H]2O[C@H](CO)[C@@H](O)[C@@H]2O)c(=O)n1` [CYTARABINE]: the inhibition in vivo at 89 µmol/kg with CCRF S-180 [2] came to 54.8%. Further, the Activity with CCRF S-180 [12] was determined as 0.74 g.
Consider `C[C@@H](O)[C@H](NCCc1nc(C(=O)O)cc2c3ccccc3n(Cc3ccccc3)c12)C(=O)O`, for which the IC50 was 50.4 µM in the data set on HL-60; 218 µM in data set [1]; over 400 µM in the data set with HepG2; 221 µM in the data set on HeLa; 86.4 µM in data set [6]. Also, the inhibition in vivo at 89 µmol/kg in the data set with CCRF S-180 [2] is -29.1%. Moreover, the Activity entry in the data set with Mus musculus [3], in the data set with Mus musculus [4], with Mus musculus [5], in the data set with Mus musculus [7], in the data set with Mus musculus [8] and with Mus musculus [9] was “Non-toxic” throughout. The Activity was 11.37 g in the data set with Mus musculus [10]; “Non-toxic” in the data set on Mus musculus [11]; 2.12 g with CCRF S-180 [12]; “Non-toxic” in the data set on Mus musculus [13]; “Non-toxic” in the data set with Mus musculus [14]; 11.4 mg/g with Mus musculus [15].
On to `O=C(O)c1cc2c3ccccc3n(Cc3ccccc3)c2c(CCN[C@@H](Cc2ccc(O)cc2)C(=O)O)n1`, for which the half-inhibitory concentration (IC50) in the data set with HL-60 is 24 µM; in data set [1], 59.3 µM; with HepG2, 127 µM; in the data set with HeLa, 209 µM; in data set [6], 72.5 µM. For the same compound, in the data set with CCRF S-180 [2], the inhibition in vivo at 89 µmol/kg worked out at 48.6%. In addition, the Activity result in the data set on Mus musculus [3], in the data set with Mus musculus [4], with Mus musculus [5], with Mus musculus [7], in the data set with Mus musculus [8] and in the data set on Mus musculus [9] was “Non-toxic” each time. The Activity with Mus musculus [10] was 13.62 g; with Mus musculus [11] it was “Non-toxic”; in the data set with CCRF S-180 [12], 0.85 g; in the data set on Mus musculus [13], “Non-toxic”; in the data set on Mus musculus [14], “Non-toxic”; in the data set with Mus musculus [15] it was 13.6 mg/g.
In the case of `CC(C)C[C@H](NCCc1nc(C(=O)O)cc2c3ccccc3n(Cc3ccccc3)c12)C(=O)O`, the half-inhibitory concentration (IC50) in the data set with HL-60 turned out to be 45.2 µM; in data set [1] it was 71.2 µM; in the data set on HepG2, 176 µM; in the data set with HeLa it was 189 µM; in data set [6], 69.9 µM. For the same compound, the inhibition in vivo at 89 µmol/kg in the data set on CCRF S-180 [2] was found to be 8.7%. In addition, the Activity in the data set with Mus musculus [10] was determined as 9.04 g; in the data set with CCRF S-180 [12], 1.51 g; with Mus musculus [15] it was 10.9 mg/g.
Regarding `O=C(O)c1cc2c3ccccc3n(Cc3ccccc3)c2c(CCN[C@@H](Cc2c[nH]cn2)C(=O)O)n1`, the IC50 turned out to be 160 µM in the data set with HL-60; 14.5 µM in data set [1]; 70.7 µM in the data set on HepG2; 136 µM in the data set with HeLa; 20 µM in data set [6]. Also, in the data set with CCRF S-180 [2], the inhibition in vivo at 89 µmol/kg was 9.7%. Moreover, the Activity in the data set on Mus musculus [10] was determined as 11.87 g; in the data set on CCRF S-180 [12], 1.49 g; with Mus musculus [15], 11.9 mg/g.
